Among the data in ChEMBL document CHEMBL1141215, “Design, synthesis, and microbiological evaluation of new Candida albicans CYP51 inhibitors” (2005) are Survival, MIC and MST values, retold here.

Assay [1] deals with Mus musculus. The assay can be described thus: Survival of mouse administered at 14 mg/kg/day, ip. The class given is functional, CD1. Conditions: route intraperitoneal. The procedure, abridged: (§1)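 Female CD1 mice (8–10 weeks, 25–30 g), 10 per group, infected iv via lateral tail vein with 1×10^5 C. albicans CA-6 cells (24 h Sabouraud culture at 28 °C, saline-washed). Dosing was ip at 14 mg/kg in DMSO/H2O (1:4), 2 h before infection and then daily for 8 days. Median survival time was compared by Mann–Whitney U test, and dead/total was counted at day 30.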

The next assay concerns Candida albicans. The assay can be described thus: Antifungal activity against Candida albicans. Format: functional. Conditions: CA-6. The procedure, abridged:
(§2)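 Broth microdilution per NCCLS M27-A in RPMI 1640 buffered with 0.165 M MOPS, pH 7. Strains were C. albicans CA-6 (vaginal clinical isolate) and C. krusei ATCC 6258. Inocula came from 24 h cultures on Sabouraud dextrose agar at 28 °C, washed in saline and counted by hemocytometer. Serial dilutions ran 0.9–500 µg/mL. MIC was the lowest concentration giving 80% turbidity reduction versus drug-free control.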

In another assay the test system is Pichia kudriavzevii. The assay can be described thus: Antifungal activity against Candida krusei. The class given is functional. The note with it: 6258. The method, boiled down: as §2
The test system of assay [2] is Mus musculus. The assay can be described thus: Median survival time in mouse at 14 mg/kg/day, ip. Format: functional, CD1. Conditions: route intraperitoneal. The procedure, abridged:
as §1

Converted amounts (≈) assume the structure as drawn. A value given as a limit tells only on which side of the number the result lay.

Broadly, the MIC is the lowest concentration that inhibits growth of the organism. Take `OC(Cn1cncn1)(Cn1cncn1)c1ccc(F)cc1F` [FLUCONAZOLE]: the Survival in the assay with Mus musculus [1] stood at 23 days. In addition, the MIC is less than 1.8 µg/mL with Candida albicans and 62.5 µg/mL (≈ 204 µM) against Pichia kudriavzevii. This compound also showed an MST in the assay with Mus musculus [2] greater than 30 days.

On to `CN1C(=O)CSc2ccc(C(Cn3ccnc3)OCc3ccc(Cl)cc3)cc21` (stereo not drawn), for which the figures for the MIC against Candida albicans and in the assay on Pichia kudriavzevii were less than 1.8 µg/mL and 15.6 µg/mL (≈ 37.7 µM), respectively.

In turn, `CCCCC1Sc2ccc(C(O)Cn3ccnc3)cc2N(C)C1=O` (stereo not drawn) yielded a Survival in the assay on Mus musculus [1] of 9 days. The MIC in the assay on Candida albicans stood at 31.2 µg/mL (≈ 90.3 µM); against Pichia kudriavzevii, 250 µg/mL (≈ 724 µM). In the assay with Mus musculus [2], this compound registered an MST of 14 days.

As for `CCCCC1Oc2ccc(C(O)Cn3ccnc3)cc2N(C)C1=O` (stereo not drawn), in the assay with Mus musculus [1], the Survival turned out to be 9 days. The MIC in the assay with Candida albicans and in the assay with Pichia kudriavzevii was 125 µg/mL (≈ 379 µM) in each case. The MST with Mus musculus [2] amounted to 14 days.

In the case of `CN1C(=O)COc2ccc(C(Cn3ccnc3)OCc3ccc(Cl)cc3)cc21` (stereo not drawn), the figures for the MIC against Candida albicans and in the assay with Pichia kudriavzevii were 7.8 µg/mL (≈ 19.6 µM) and 15.6 µg/mL (≈ 39.2 µM), respectively.

Regarding `CN1C(=O)CSc2ccc(C(O)Cn3ccnc3)cc21` (stereo not drawn), the MIC with Candida albicans amounted to 62.5 µg/mL (≈ 216 µM); against Pichia kudriavzevii, 250 µg/mL (≈ 864 µM).

In the assay with Mus musculus [1], `CCCCOC1Sc2ccc(C(O)Cn3ccnc3)cc2N(C)C1=O` (stereo not drawn) registered a Survival of 9 days. The MIC against Candida albicans turned out to be 31.2 µg/mL (≈ 86.3 µM); against Pichia kudriavzevii it was 125 µg/mL (≈ 346 µM). The compound further came in with an MST in the assay on Mus musculus [2] of 14 days.

As for `CCCCOC1Oc2ccc(C(O)Cn3ccnc3)cc2N(C)C1=O` (stereo not drawn), the Survival in the assay on Mus musculus [1] was found to be 4 days. Moreover, the MIC with Candida albicans was 125 µg/mL (≈ 362 µM); against Pichia kudriavzevii, 31.2 µg/mL (≈ 90.3 µM). For the same compound, the MST in the assay on Mus musculus [2] stood at 12 days.

In the case of `CN1C(=O)COc2ccc(C(O)Cn3ccnc3)cc21` (stereo not drawn), the values for the MIC with Candida albicans and against Pichia kudriavzevii were 250 µg/mL (≈ 915 µM) and 31.2 µg/mL (≈ 114 µM), respectively.
